We go through 13 compounds from ChEMBL document CHEMBL4316612, “Synthesis of novel dihydrotriazine derivatives bearing 1,3-diaryl pyrazole moieties as potential antibacterial agents” (Bioorg Med Chem Lett, 2019).

What all share (assay type): functional
Assay [1] has as its system Staphylococcus aureus. Description: Antibacterial activity against quinolone-resistant Staphylococcus aureus CCARM 3519 after 24 hrs by microtiter ELISA. Particulars: CCARM 3519, 24 h. In outline: (§1)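 Broth microdilution MIC. Bacteria grown to mid-log phase in Mueller-Hinton broth, diluted 1000-fold, and inoculated at 10^5 CFU/mL. Compounds in DMSO (final ≤0.05%) were given as two-fold serial dilutions, final 64-0.25 µg/mL. Plates were incubated 24 h at 37 °C and growth read at 650 nm. MIC is the lowest concentration giving complete growth inhibition. Three independent experiments; oxacillin and norfloxacin served as positive controls.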
(An ELISA detects its analyte on a solid surface through an enzyme-linked reagent.)

Assay [2] relates to Staphylococcus aureus. The assay is described as follows: Antibacterial activity against Staphylococcus aureus RN4220 after 24 hrs by microtiter ELISA. Particulars: RN4220, 24 h. In outline:
as §1

Assay [3] has as its system Staphylococcus aureus. Description: Antibacterial activity against methicillin-resistant Staphylococcus aureus CCARM 3506 after 24 hrs by microtiter ELISA. The settings on record: CCARM 3506, 24 h. In short, it runs like this: as §1
The test system of another assay is Escherichia coli. Description: Antibacterial activity against Escherichia coli KCTC 1924 after 24 hrs by microtiter ELISA. Particulars: KCTC 1924, 24 h. In outline:
(§2)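 Two-fold serial broth dilution in Mueller-Hinton broth, final 64-0.25 µg/mL; compounds in DMSO (final ≤0.05%). Mid-log cultures diluted 1000-fold, inoculum 10^5 CFU/mL; oxacillin and norfloxacin as positive controls. After 24 h at 37 °C, growth read at 650 nm on a microtiter ELISA reader; MIC = lowest level giving complete growth inhibition. Run three times.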

The subject of assay [4] is Staphylococcus aureus. Description: Antibacterial activity against quinolone-resistant Staphylococcus aureus CCARM 3505 after 24 hrs by microtiter ELISA. Particulars: CCARM 3505, 24 h. In outline:
as §1

In a further assay the test system is Streptococcus mutans. Description: Antibacterial activity against Streptococcus mutans 3289 after 24 hrs by microtiter ELISA. The settings on record: Streptococcus mutans, 3289, 24 h. In short, it runs like this: as §2
The test system of a further assay is Candida albicans. Description: Antifungal activity against Candida albicans 7535 after 24 hrs by microtiter ELISA. The settings on record: Candida albicans, 7535, 24 h. In short, it runs like this:
as §2

Assay [5] relates to Staphylococcus aureus. Description: Antibacterial activity against methicillin-resistant Staphylococcus aureus CCARM 3167 after 24 hrs by microtiter ELISA. The settings on record: CCARM 3167, 24 h. In short, it runs like this: as §1

≈ marks a conversion by molar mass, not a printed value.

In general, MIC refers to the least concentration at which growth counts as inhibited. Lower therefore signals a more susceptible organism.

For the compound `NC1=NC(c2cn(-c3ccccc3)nc2-c2cccc(Cl)c2)N=C(N2CCOCC2)N1` (stereo not drawn), the minimal inhibitory concentration (MIC) against Staphylococcus aureus [1] is 16 µg/mL (≈ 36.7 µM); in the assay with Staphylococcus aureus [2] it was 16 µg/mL (≈ 36.7 µM); in the assay with Staphylococcus aureus [3] it was 16 µg/mL (≈ 36.7 µM); in the assay on Escherichia coli, 16 µg/mL (≈ 36.7 µM); in the assay with Staphylococcus aureus [4], 16 µg/mL (≈ 36.7 µM); in the assay with Streptococcus mutans, 32 µg/mL (≈ 73.4 µM). Besides, the MIC with Candida albicans and in the assay with Staphylococcus aureus [5] was 16 µg/mL (≈ 36.7 µM) each time.
For `NC1=NC(c2cn(-c3ccc([N+](=O)[O-])cc3[N+](=O)[O-])nc2-c2ccccc2Cl)N=C(N2CCOCC2)N1` (stereo not drawn), the MIC against Staphylococcus aureus [1] stood at 64 µg/mL (≈ 122 µM); in the assay on Staphylococcus aureus [2], 32 µg/mL (≈ 60.8 µM); in the assay on Staphylococcus aureus [3], 32 µg/mL (≈ 60.8 µM); with Escherichia coli it was 64 µg/mL (≈ 122 µM); against Staphylococcus aureus [4], 32 µg/mL (≈ 60.8 µM); against Streptococcus mutans it was 64 µg/mL (≈ 122 µM). Besides, the MIC against Candida albicans was 64 µg/mL (≈ 122 µM); with Staphylococcus aureus [5], 32 µg/mL (≈ 60.8 µM).
For `CN(C)C1=NC(c2cn(-c3ccc([N+](=O)[O-])cc3[N+](=O)[O-])nc2-c2cccc(Cl)c2)N=C(N)N1` (stereo not drawn), the MIC in the assay on Staphylococcus aureus [1] worked out at 16 µg/mL (≈ 33.1 µM); with Staphylococcus aureus [2], 4 µg/mL (≈ 8.27 µM); with Staphylococcus aureus [3], 4 µg/mL (≈ 8.27 µM); with Escherichia coli it was 8 µg/mL (≈ 16.5 µM); in the assay on Staphylococcus aureus [4], 4 µg/mL (≈ 8.27 µM); against Streptococcus mutans it was 8 µg/mL (≈ 16.5 µM). Also, the MIC with Candida albicans came to 8 µg/mL (≈ 16.5 µM); against Staphylococcus aureus [5] it was 4 µg/mL (≈ 8.27 µM).
Regarding `CN(C)C1=NC(c2cn(-c3ccccc3)nc2-c2ccc(Cl)cc2)N=C(N)N1` (stereo not drawn), the MIC in the assay on Staphylococcus aureus [1] amounted to 16 µg/mL (≈ 40.6 µM); in the assay on Staphylococcus aureus [2], 8 µg/mL (≈ 20.3 µM); in the assay with Staphylococcus aureus [3], 8 µg/mL (≈ 20.3 µM); in the assay on Escherichia coli it was 8 µg/mL (≈ 20.3 µM); in the assay on Staphylococcus aureus [4], 16 µg/mL (≈ 40.6 µM); against Streptococcus mutans, 32 µg/mL (≈ 81.2 µM). In addition, the MIC stood at 8 µg/mL (≈ 20.3 µM) with Candida albicans and 16 µg/mL (≈ 40.6 µM) in the assay with Staphylococcus aureus [5].
In the case of `NC1=NC(c2cn(-c3ccccc3)nc2-c2ccc(Cl)cc2)N=C(N2CCOCC2)N1` (stereo not drawn), the MIC against Staphylococcus aureus [1] is 16 µg/mL (≈ 36.7 µM); in the assay on Staphylococcus aureus [2] it was 16 µg/mL (≈ 36.7 µM); in the assay with Staphylococcus aureus [3] it was 16 µg/mL (≈ 36.7 µM); in the assay on Escherichia coli it was 16 µg/mL (≈ 36.7 µM); against Staphylococcus aureus [4], 16 µg/mL (≈ 36.7 µM); in the assay on Streptococcus mutans, 32 µg/mL (≈ 73.4 µM). In addition, the MIC in the assay with Candida albicans and in the assay with Staphylococcus aureus [5] was 16 µg/mL (≈ 36.7 µM) each time.
`CN(C)C1=NC(c2cn(-c3ccccc3)nc2-c2ccccc2)N=C(N)N1` (stereo not drawn): the MIC was 64 µg/mL (≈ 178 µM) in the assay with Staphylococcus aureus [1]; 32 µg/mL (≈ 89 µM) against Staphylococcus aureus [2]; 32 µg/mL (≈ 89 µM) in the assay on Staphylococcus aureus [3]; 64 µg/mL (≈ 178 µM) in the assay on Escherichia coli; 32 µg/mL (≈ 89 µM) in the assay with Staphylococcus aureus [4]; more than 64 µg/mL in the assay on Streptococcus mutans. The figures for the MIC with Candida albicans and with Staphylococcus aureus [5] were more than 64 µg/mL and 32 µg/mL (≈ 89 µM), respectively.
With `CN(C)C1=NC(c2cn(-c3ccc([N+](=O)[O-])cc3[N+](=O)[O-])nc2-c2ccccc2)N=C(N)N1` (stereo not drawn), the MIC with Staphylococcus aureus [1] was found to be 64 µg/mL (≈ 142 µM); in the assay with Staphylococcus aureus [2], 32 µg/mL (≈ 71.2 µM); with Staphylococcus aureus [3], 64 µg/mL (≈ 142 µM); in the assay on Escherichia coli, 32 µg/mL (≈ 71.2 µM); in the assay with Staphylococcus aureus [4], 32 µg/mL (≈ 71.2 µM); in the assay with Streptococcus mutans it was 64 µg/mL (≈ 142 µM). Moreover, the minimal inhibitory concentration (MIC) against Candida albicans and against Staphylococcus aureus [5] was 32 µg/mL (≈ 71.2 µM) in each case.
In the case of `CCn1cc(C(=O)O)c(=O)c2cc(F)c(N3CCNCC3)cc21` [NORFLOXACIN], the MIC against Staphylococcus aureus [1] was more than 64 µg/mL; in the assay on Staphylococcus aureus [3], 4 µg/mL (≈ 12.5 µM); in the assay with Staphylococcus aureus [4], more than 64 µg/mL; in the assay on Staphylococcus aureus [5] it was 8 µg/mL (≈ 25.1 µM).
On to `Cc1ccc(-c2nn(-c3ccccc3)cc2C2N=C(N)NC(N(C)C)=N2)cc1` (stereo not drawn), for which the MIC in the assay with Staphylococcus aureus [1] worked out at 64 µg/mL (≈ 171 µM); with Staphylococcus aureus [2], 32 µg/mL (≈ 85.7 µM); in the assay on Staphylococcus aureus [3] it was 32 µg/mL (≈ 85.7 µM); in the assay with Escherichia coli it was 32 µg/mL (≈ 85.7 µM); in the assay on Staphylococcus aureus [4], 64 µg/mL (≈ 171 µM); against Streptococcus mutans, 64 µg/mL (≈ 171 µM). The minimum inhibitory concentration (MIC) against Candida albicans stood at 32 µg/mL (≈ 85.7 µM); against Staphylococcus aureus [5], 16 µg/mL (≈ 42.8 µM).
Regarding `NC1=NC(c2cn(-c3ccc([N+](=O)[O-])cc3[N+](=O)[O-])nc2-c2ccccc2[N+](=O)[O-])N=C(N2CCOCC2)N1` (stereo not drawn), the MIC against Staphylococcus aureus [1], with Staphylococcus aureus [2], against Staphylococcus aureus [3], in the assay with Escherichia coli, against Staphylococcus aureus [4] and with Streptococcus mutans was more than 64 µg/mL each time. The MIC against Candida albicans and in the assay on Staphylococcus aureus [5] was more than 64 µg/mL in each case.
For `COc1c(N2C[C@@H]3CCCN[C@@H]3C2)c(F)cc2c(=O)c(C(=O)O)cn(C3CC3)c12` [MOXIFLOXACIN], the MIC against Staphylococcus aureus [1] came out at 4 µg/mL (≈ 9.96 µM); against Staphylococcus aureus [2], 0.25 µg/mL (≈ 0.623 µM); with Streptococcus mutans it was 0.25 µg/mL (≈ 0.623 µM).
In the case of `NC1=NC(c2cn(-c3ccc([N+](=O)[O-])cc3[N+](=O)[O-])nc2-c2ccccc2F)N=C(N2CCOCC2)N1` (stereo not drawn), the minimum inhibitory concentration (MIC) against Staphylococcus aureus [1] was 64 µg/mL (≈ 126 µM); with Staphylococcus aureus [2], 64 µg/mL (≈ 126 µM); in the assay on Staphylococcus aureus [3], 32 µg/mL (≈ 62.8 µM); with Escherichia coli, 64 µg/mL (≈ 126 µM); against Staphylococcus aureus [4], 64 µg/mL (≈ 126 µM); with Streptococcus mutans, more than 64 µg/mL. Further, the MIC in the assay with Candida albicans and against Staphylococcus aureus [5] was 64 µg/mL (≈ 126 µM) in each case.
The compound `CCC(C)n1ncn(-c2ccc(N3CCN(c4ccc(OCC5COC(Cn6cncn6)(c6ccc(Cl)cc6Cl)O5)cc4)CC3)cc2)c1=O` (stereo not drawn) [ITRACONAZOLE] returned an MIC in the assay on Candida albicans of 0.6 µg/mL (≈ 0.85 µM).
